Data as given in ChEMBL document CHEMBL4052583, “A Potent, Selective, and Orally Bioavailable HCV NS5A Inhibitor for Treatment of Hepatitis C Virus: (S)-1-((R)-2-(Cyclopropanecarboxamido)-2-phenylacetyl)-N-(4-phenylthiazol-2-yl)pyrrolidine-2-carboxamide” (J Med Chem, 2017).

Assays:
[1] = Cytotoxic activity against human HuH7 cells containing HCV subgenomic replicons Ava5-EG(D4AB)SEAP by MTS assay; format: cell-based, Huh-7
[2] = Inhibition of NS5A in HCV genotype 1b Ava5 infected in human HuH7 cells containing Ava5-EG(D4AB)SEAP subgenomic replicons assessed as reduction in viral replicon growth incubated for 1 day by Phospha-light assay method; format: cell-based, Hepatitis C virus subtype 1b; conditions: Hepatitis C virus, Ava5, 24 h
[3] = Half life in Sprague-Dawley rat at 5 mg/kg, po after 1 to 24 hrs by HPLC-MS/MS method; format: ADME, organism-based; conditions: in vivo
[4] = AUC in Sprague-Dawley rat at 1 mg/kg, iv after 1 to 24 hrs by HPLC-MS/MS method; format: ADME, organism-based; conditions: in vivo
Method in brief: (§1)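 Rats received a single intravenous dose of 1 mg/kg. Clearance (mL/min/kg), steady-state volume of distribution (L/kg), half-life (h) and AUC (ng/mL×h) were reported as mean ± spread.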

[5] = Oral bioavailability in Sprague-Dawley rat at 5 mg/kg after 1 to 24 hrs by HPLC-MS/MS method; format: ADME, organism-based; conditions: in vivo
Method in brief: (§2)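 Rats were dosed orally at 5 mg/kg. Tmax (h), Cmax (ng/mL), AUC (ng/mL×h) and oral bioavailability F (%) were reported.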

[6] = AUC in Sprague-Dawley rat at 5 mg/kg, po after 1 to 24 hrs by HPLC-MS/MS method; format: ADME, organism-based; conditions: in vivo; method in brief: as §2
[7] = Clearance in Sprague-Dawley rat at 1 mg/kg, iv after 1 to 24 hrs by HPLC-MS/MS method; format: ADME, organism-based; conditions: in vivo; method in brief: as §1
[8] = Half life in Sprague-Dawley rat at 1 mg/kg, iv after 1 to 24 hrs by HPLC-MS/MS method; format: ADME, organism-based; conditions: in vivo; method in brief: as §1
[9] = Tmax in Sprague-Dawley rat at 5 mg/kg, po after 1 to 24 hrs by HPLC-MS/MS method; format: ADME, organism-based; conditions: in vivo; method in brief: as §2
[10] = Cmax in Sprague-Dawley rat at 5 mg/kg, po after 1 to 24 hrs by HPLC-MS/MS method; format: ADME, organism-based; parameters: dose 5 mg/kg, route oral; conditions: in vivo; method in brief: as §2
[11] = Volume of distribution at steady state in Sprague-Dawley rat at 1 mg/kg, iv after 1 to 24 hrs by HPLC-MS/MS method; format: ADME, organism-based; conditions: in vivo, read-out: Vdss; method in brief: as §1
[12] = Selectivity index, ratio of CC50 for cytotoxic activity against human HuH7 cells containing HCV subgenomic replicons Ava5-EG(D4AB)SEAP to IC50 for inhibition of NS5A in HCV genotype 1b Ava5 infected in human HuH7 cells containing Ava5-EG(D4AB)SEAP subgenomic replicons

| SMILES | CC50 [1] [nM] | EC50 [2] [nM] | also measured |
| --- | --- | --- | --- |
| O=C(Nc1nccs1)[C@@H]1CCCN1C(=O)[C@H](NC(=O)N1CCOCC1)c1ccccc1 | > 50000 | 9650 | – |
| CC(C)(C)[C@@H](NC(=O)N1CCOCC1)C(=O)N1CCC[C@H]1C(=O)Nc1nc(-c2ccccc2)cs1 | > 50000 | 7060 | – |
| O=C(N[C@@H](C(=O)N1CCC[C@H]1C(=O)Nc1nc(-c2ccccc2)cs1)c1ccccc1)c1ccccn1 | > 50000 | 22 | – |
| C[C@@H](NC(=O)N1CCOCC1)C(=O)N1CCC[C@H]1C(=O)Nc1nc(-c2ccccc2)cs1 | > 50000 | 1310 | – |
| CC(C)C(=O)N[C@@H](C(=O)N1CCC[C@H]1C(=O)Nc1nc(-c2ccccc2)cs1)c1ccccc1 | > 50000 | 36 | – |
| O=C(N[C@@H](C(=O)N1CCC[C@H]1c1nc(-c2ccccc2)no1)c1ccccc1)N1CCOCC1 | > 50000 | > 50000 | – |
| O=C(NC1CCCCC1)N[C@@H](C(=O)N1CCC[C@H]1C(=O)Nc1nc(-c2ccccc2)cs1)c1ccccc1 | > 50000 | 3.3 | – |
| CCCC(=O)N[C@@H](C(=O)N1CCC[C@H]1C(=O)Nc1nc(-c2ccccc2)cs1)c1ccccc1 | > 50000 | 15 | – |
| CCN(CC)C(=O)N[C@@H](C(=O)N1CCC[C@H]1C(=O)Nc1nc(-c2ccccc2)cs1)c1ccccc1 | > 50000 | 18 | – |
| CC[C@@H](NC(=O)N1CCOCC1)C(=O)N1CCC[C@H]1C(=O)Nc1nc(-c2ccccc2)cs1 | > 50000 | 1630 | – |
| O=C(Nc1cccnc1)N[C@@H](C(=O)N1CCC[C@H]1C(=O)Nc1nc(-c2ccccc2)cs1)c1ccccc1 | > 50000 | 1.9 | – |
| O=C(Nc1nc(-c2ccccc2)cs1)[C@@H]1CCCN1C(=O)[C@H](NC(=O)N1CCCCC1)c1ccccc1 | > 50000 | 3.1 | – |
| O=C(Nc1nc(-c2ccccc2)cs1)[C@@H]1CCCN1C(=O)[C@H](NC(=S)Nc1ccccc1)c1ccccc1 | > 50000 | 46 | – |
| CC(=O)N[C@@H](C(=O)N1CCC[C@H]1C(=O)Nc1nc(-c2ccccc2)cs1)c1ccccc1 | > 50000 | 16 | – |
| CC(C)(C)c1csc(NC(=O)[C@@H]2CCCN2C(=O)[C@H](NC(=O)N2CCOCC2)c2ccccc2)n1 | > 50000 | 21 | – |
| O=C(Nc1nc(-c2ccccc2)cs1)[C@@H]1CCCN1C(=O)[C@H](NC(=O)N1CCCC1)c1ccccc1 | > 50000 | 3.1 | half-life [3]: 2.4 h; AUC [4]: 311 ng·h/mL; bioavailability [5]: 20.4%; AUC [6]: 288 ng·h/mL; clearance [7]: 55.1 mL/min/kg; half-life [8]: 0.5 h; Tmax [9]: 2.8 h; Cmax [10]: 63.9 ng/mL; Vd [11]: 1.1 L/kg |
| O=C(Nc1ccccn1)N[C@@H](C(=O)N1CCC[C@H]1C(=O)Nc1nc(-c2ccccc2)cs1)c1ccccc1 | > 50000 | 30 | – |
| O=C(N[C@@H](C(=O)N1CCC[C@H]1c1ncc(-c2ccccc2)s1)c1ccccc1)N1CCOCC1 | > 50000 | 2970 | – |
| O=C(N[C@@H](C(=O)N1CCC[C@H]1c1nc(-c2ccccc2)cs1)c1ccccc1)N1CCOCC1 | > 50000 | 9440 | – |
| O=C(Nc1nc(-c2ccccc2)cs1)[C@@H]1CCCN1C(=O)[C@H](NC(=S)NC1CCCCC1)c1ccccc1 | > 50000 | 3.2 | – |
| O=C(Nc1nc(C2CCCCC2)cs1)[C@@H]1CCCN1C(=O)[C@H](NC(=O)N1CCOCC1)c1ccccc1 | > 50000 | 6 | – |
| CCC(=O)N[C@@H](C(=O)N1CCC[C@H]1C(=O)Nc1nc(-c2ccccc2)cs1)c1ccccc1 | > 50000 | 23 | – |

| SMILES | CC50 [1] [nM] | EC50 [2] [nM] | also measured |
| --- | --- | --- | --- |
| O=C(N[C@@H](C(=O)N1CCC[C@H]1C(=O)Nc1nc(-c2ccccc2)cs1)c1ccccc1)c1ccncc1 | > 50000 | 3.8 | half-life [3]: 4.5 h; AUC [4]: 296 ng·h/mL; bioavailability [5]: 10.1%; AUC [6]: 125 ng·h/mL; clearance [7]: 62.2 mL/min/kg; half-life [8]: 0.5 h; Tmax [9]: 0.7 h; Cmax [10]: 58.3 ng/mL; Vd [11]: 1.8 L/kg |
| O=C(NC1CC1)N[C@@H](C(=O)N1CCC[C@H]1C(=O)Nc1nc(-c2ccccc2)cs1)c1ccccc1 | > 50000 | 3.5 | – |
| O=C(N[C@@H](C(=O)N1CCC[C@H]1C(=O)Nc1nc(-c2ccccc2)cs1)c1ccccc1)C1CC1 | > 50000 | 4.6 | half-life [3]: 2.8 h; AUC [4]: 635 ng·h/mL; bioavailability [5]: 45%; AUC [6]: 1440 ng·h/mL; Ratio CC50/EC50 [12]: >10000; clearance [7]: 27.1 mL/min/kg; half-life [8]: 1.3 h; Tmax [9]: 0.8 h; Cmax [10]: 260 ng/mL; Vd [11]: 1.32 L/kg |
| O=C(NC1CCCC1)N[C@@H](C(=O)N1CCC[C@H]1C(=O)Nc1nc(-c2ccccc2)cs1)c1ccccc1 | > 50000 | 13 | – |
| O=C(N[C@@H](C(=O)N1CCC[C@H]1C(=O)Nc1nc(-c2ccccc2)cs1)c1ccccc1)C1CCCC1 | > 50000 | 13 | – |
| O=C(N[C@@H](C(=O)N1CCC[C@H]1C(=O)Nc1nc(-c2ccccc2)cs1)c1ccccc1)c1cccnc1 | > 50000 | 13 | – |
| O=C(NC1CCCCCC1)N[C@@H](C(=O)N1CCC[C@H]1C(=O)Nc1nc(-c2ccccc2)cs1)c1ccccc1 | > 50000 | 3.8 | – |
| O=C(N[C@@H](C(=O)N1CCC[C@H]1C(=O)Nc1nc(-c2ccccc2)cs1)c1ccccc1)C1CCCCC1 | > 50000 | 14 | – |
| O=C(Nc1ccccc1)N[C@@H](C(=O)N1CCC[C@H]1C(=O)Nc1nc(-c2ccccc2)cs1)c1ccccc1 | > 50000 | 2.3 | – |
| CC(C)[C@@H](NC(=O)N1CCOCC1)C(=O)N1CCC[C@H]1C(=O)Nc1nc(-c2ccccc2)cs1 | > 50000 | 990 | – |
| O=C(Nc1ccncc1)N[C@@H](C(=O)N1CCC[C@H]1C(=O)Nc1nc(-c2ccccc2)cs1)c1ccccc1 | > 50000 | 22 | – |
| O=C(N[C@@H](C(=O)N1CCC[C@H]1c1ncc(-c2ccccc2)[nH]1)c1ccccc1)N1CCOCC1 | > 50000 | 98 | – |
| O=C(N[C@@H](C(=O)N1CCC[C@H]1C(=O)Nc1nc(-c2ccccc2)cs1)c1ccccc1)c1ccccc1 | > 50000 | 15 | half-life [3]: 2.7 h; AUC [4]: 367 ng·h/mL; bioavailability [5]: 31%; AUC [6]: 588 ng·h/mL; clearance [7]: 44.8 mL/min/kg; half-life [8]: 2.3 h; Tmax [9]: 2.3 h; Cmax [10]: 109 ng/mL; Vd [11]: 4.2 L/kg |
| O=C(Nc1nc(-c2ccccc2)cs1)[C@@H]1CCCN1C(=O)[C@H](NC(=S)NC1CCCC1)c1ccccc1 | > 50000 | 5.2 | – |
| CC(C)(C)C(=O)N[C@@H](C(=O)N1CCC[C@H]1C(=O)Nc1nc(-c2ccccc2)cs1)c1ccccc1 | > 50000 | 86 | – |
| O=C(Nc1nc(-c2ccccc2)cs1)[C@@H]1CCCN1C(=O)[C@H](NC(=S)NC1CC1)c1ccccc1 | > 50000 | 34 | – |
| CN1CCN(C(=O)N[C@@H](C(=O)N2CCC[C@H]2C(=O)Nc2nc(-c3ccccc3)cs2)c2ccccc2)CC1 | > 50000 | 0.85 | – |
| Cc1csc(NC(=O)[C@@H]2CCCN2C(=O)[C@H](NC(=O)N2CCOCC2)c2ccccc2)n1 | > 50000 | 400 | – |
| CCC[C@@H](NC(=O)N1CCOCC1)C(=O)N1CCC[C@H]1C(=O)Nc1nc(-c2ccccc2)cs1 | > 50000 | 270 | – |
| CN(C)C(=O)N[C@@H](C(=O)N1CCC[C@H]1C(=O)Nc1nc(-c2ccccc2)cs1)c1ccccc1 | > 50000 | 11 | – |
| O=C(Nc1nc(-c2ccccc2)cs1)[C@@H]1CCCN1C(=O)[C@H](NC(=S)Nc1cccnc1)c1ccccc1 | > 50000 | 23 | – |
| O=C(Nc1nc(-c2ccccc2)cs1)[C@@H]1CCCN1C(=O)[C@H](NC(=O)N1CCOCC1)c1ccccc1 | > 50000 | 0.92 | half-life [3]: 1.6 h; AUC [4]: 436 ng·h/mL; bioavailability [5]: 18.7%; AUC [6]: 404 ng·h/mL; clearance [7]: 38.4 mL/min/kg; half-life [8]: 0.46 h; Tmax [9]: 0.8 h; Cmax [10]: 247 ng/mL; Vd [11]: 1.04 L/kg |
